Assay results taken from ChEMBL document CHEMBL1132592, “Synthesis of novel 2-benzothiopyran and 3-benzothiepin derivatives and their stimulatory effect on bone formation” (J Med Chem, 1999).

Assays:
[1] = biological target: T1, Alkaline phosphatase, tissue-nonspecific isozyme (Mus musculus) (UniProt P09242); test: Alkaline phosphatase stimulatory activity of 10E-5 M compound in culture of MC3T3-E1 in presence of 3 ng/mL of BMP
T1 sequence (whole entry): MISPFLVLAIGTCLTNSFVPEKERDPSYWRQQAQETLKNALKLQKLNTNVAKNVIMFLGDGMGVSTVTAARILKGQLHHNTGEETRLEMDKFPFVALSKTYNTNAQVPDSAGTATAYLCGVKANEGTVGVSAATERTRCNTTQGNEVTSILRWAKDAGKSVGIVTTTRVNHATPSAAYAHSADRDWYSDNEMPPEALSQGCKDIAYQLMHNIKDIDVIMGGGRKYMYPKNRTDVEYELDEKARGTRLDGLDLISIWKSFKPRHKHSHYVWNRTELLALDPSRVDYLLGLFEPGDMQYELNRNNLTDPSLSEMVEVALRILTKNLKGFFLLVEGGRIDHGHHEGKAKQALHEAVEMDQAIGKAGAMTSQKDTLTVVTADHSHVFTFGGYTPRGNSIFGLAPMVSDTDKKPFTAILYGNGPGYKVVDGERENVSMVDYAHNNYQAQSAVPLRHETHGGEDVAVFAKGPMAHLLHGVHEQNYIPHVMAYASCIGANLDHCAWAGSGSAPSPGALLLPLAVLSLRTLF
Summary of the method: (§1)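 Mouse osteoblastic MC3T3-E1 cells, 3000 cells/well, grown 3 days in α-MEM with 10% FBS, then switched to α-MEM with 1% FBS plus compound, with or without recombinant Xenopus BMP-4/7 heterodimer (3 ng/mL), for 3 more days. ALP in lysate supernatant read as absorbance at 405 nm; mean ± SE, n = 6; Dunnett's test vs matching control.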

[2] = biological target: T1, Alkaline phosphatase, tissue-nonspecific isozyme (Mus musculus); test: Alkaline phosphatase stimulatory activity of 10E-5 M compound in culture of MC3T3-E1 in absence of BMP; summary of the method: as §1
[3] = biological target: T2, Alkaline phosphatase, tissue-nonspecific isozyme (Rattus norvegicus) (UniProt P08289); test: Effect on alkaline phosphatase activity compared to control in culture of rat bone marrow stromal cells, 10E-5 M concentration; assay type: tissue-based
T2 sequence (whole entry): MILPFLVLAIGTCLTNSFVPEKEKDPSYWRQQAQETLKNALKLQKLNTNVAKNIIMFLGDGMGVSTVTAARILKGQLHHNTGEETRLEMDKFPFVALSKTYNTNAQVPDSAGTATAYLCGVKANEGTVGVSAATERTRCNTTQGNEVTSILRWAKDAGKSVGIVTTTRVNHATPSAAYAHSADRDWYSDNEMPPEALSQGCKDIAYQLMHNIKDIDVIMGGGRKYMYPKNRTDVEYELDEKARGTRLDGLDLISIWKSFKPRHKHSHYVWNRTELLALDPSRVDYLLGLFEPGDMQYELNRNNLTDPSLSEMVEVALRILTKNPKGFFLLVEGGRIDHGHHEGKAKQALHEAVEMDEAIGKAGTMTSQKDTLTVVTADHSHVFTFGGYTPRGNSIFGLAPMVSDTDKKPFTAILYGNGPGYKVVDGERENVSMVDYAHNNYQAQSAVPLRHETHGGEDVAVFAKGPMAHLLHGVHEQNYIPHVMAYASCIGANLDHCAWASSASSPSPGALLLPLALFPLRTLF
Summary of the method: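 Rat femoral marrow stromal cells subcultured at 4 × 10^4 cells/well in α-MEM with 15% FBS, ascorbate, 10 mM β-glycerophosphate and 10^-7 M dexamethasone. Compound added day 1 to day 10-14, medium refreshed every other day. Lysate ALP (Lowry method) given as fold of control; n = 5–10; Student's t-test.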

[4] = biological target: T2, Alkaline phosphatase, tissue-nonspecific isozyme (Rattus norvegicus); test: Effect of 10E-5 M compound on alkaline phosphatase activity in culture of rat bone marrow stromal cells; assay type: tissue-based
Summary of the method: (§2)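 Femoral marrow stromal cells from 7-week-old male Sprague-Dawley rats. Primary culture 1 week in α-MEM (10 mM HEPES pH 7.0, 15% FBS, 2 mM glutamine, 50 μg/mL ascorbate, 10 mM β-glycerophosphate, 10^-7 M dexamethasone), 37 °C, 5% CO2. Subcultured at 4 × 10^4 cells/well; compound (10 mM stock in EtOH-DMSO 1:1 or DMF) from day 1 to day 10-14, medium changed every other day. Lysate ALP (Lowry method) in nmol/min/well; mean ± SE, n = 5–10.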

[5] = biological target: T1, Alkaline phosphatase, tissue-nonspecific isozyme (Mus musculus); test: Alkaline phosphatase stimulatory activity of 10E-6 M compound in culture of MC3T3-E1 in presence of 3 ng/mL of BMP; summary of the method: as §1
[6] = biological target: T1, Alkaline phosphatase, tissue-nonspecific isozyme (Mus musculus); test: Alkaline phosphatase stimulatory activity of 10E-6 M compound in culture of MC3T3-E1 in absence of BMP; summary of the method: as §1
[7] = biological target: T2, Alkaline phosphatase, tissue-nonspecific isozyme (Rattus norvegicus); test: Effect of 10E-7 M compound on alkaline phosphatase activity in culture of rat bone marrow stromal cells; summary of the method: as §2
[8] = biological target: T2, Alkaline phosphatase, tissue-nonspecific isozyme (Rattus norvegicus); test: Effect of 10E-6 M compound on alkaline phosphatase activity in culture of rat bone marrow stromal cells; summary of the method: as §2

ALP activity [1]: 0.284
ALP activity [2]: 0.195
ALP activity [3]: 5.5
ALP activity [4]: 1640
ALP activity [5]: 0.191
ALP activity [6]: 0.154
ALP activity [7]: 192
ALP activity [8]: 682
Compound: CCOP(=O)(Cc1ccc(NC(=O)[C@H]2Cc3cc4c(cc3C(=O)[C@H](C)S2)OCO4)cc1)OCC
